Reference: article PMC13322713 (Molecular imaging and biology, 2025)
Where “and” joins values, the source holds several entries; their conditions need not be identical. Identical values can stand only once.

Columns and labels:
[1] = system: DX3puroβ6 (αvβ6 +) cells; assay: Cell binding and internalization, DX3puroβ6 cells; assay type: cell-based
Outline: (§1)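 Cells cultured at 37 °C, 5% CO2 with 10% FBS and 1% PSG: puromycin-containing DMEM for the DX3 pair, RPMI for BxPC-3. Integrin expression was checked by flow cytometry beforehand. The radiotracer was incubated 1 h with 3.75 × 10^6 cells per experiment in PBS containing calcium and magnesium, with non-fat dry milk blocking. Internalization was at 37 °C. Bound and internalized fractions are expressed as % of total radioactivity, quadruplicate, mean ± SD.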

[2] = system: pancreatic BxPC-3 (αvβ6 +) cells; assay: Cell binding and internalization, BxPC-3 cells; assay type: cell-based
Outline: as §1

[3] = Lipophilicity logD7.4, octanol/PBS partitioning; assay type: physicochemical; conditions: pH 7.4
[4] = target: integrin αvβ6 (Homo sapiens, UniProt P06756+P18564); assay: Competitive binding ELISA against Bt-LAP; conditions: ratio of ELISA IC50s
Chain of integrin αvβ6 (P06756 31-1048): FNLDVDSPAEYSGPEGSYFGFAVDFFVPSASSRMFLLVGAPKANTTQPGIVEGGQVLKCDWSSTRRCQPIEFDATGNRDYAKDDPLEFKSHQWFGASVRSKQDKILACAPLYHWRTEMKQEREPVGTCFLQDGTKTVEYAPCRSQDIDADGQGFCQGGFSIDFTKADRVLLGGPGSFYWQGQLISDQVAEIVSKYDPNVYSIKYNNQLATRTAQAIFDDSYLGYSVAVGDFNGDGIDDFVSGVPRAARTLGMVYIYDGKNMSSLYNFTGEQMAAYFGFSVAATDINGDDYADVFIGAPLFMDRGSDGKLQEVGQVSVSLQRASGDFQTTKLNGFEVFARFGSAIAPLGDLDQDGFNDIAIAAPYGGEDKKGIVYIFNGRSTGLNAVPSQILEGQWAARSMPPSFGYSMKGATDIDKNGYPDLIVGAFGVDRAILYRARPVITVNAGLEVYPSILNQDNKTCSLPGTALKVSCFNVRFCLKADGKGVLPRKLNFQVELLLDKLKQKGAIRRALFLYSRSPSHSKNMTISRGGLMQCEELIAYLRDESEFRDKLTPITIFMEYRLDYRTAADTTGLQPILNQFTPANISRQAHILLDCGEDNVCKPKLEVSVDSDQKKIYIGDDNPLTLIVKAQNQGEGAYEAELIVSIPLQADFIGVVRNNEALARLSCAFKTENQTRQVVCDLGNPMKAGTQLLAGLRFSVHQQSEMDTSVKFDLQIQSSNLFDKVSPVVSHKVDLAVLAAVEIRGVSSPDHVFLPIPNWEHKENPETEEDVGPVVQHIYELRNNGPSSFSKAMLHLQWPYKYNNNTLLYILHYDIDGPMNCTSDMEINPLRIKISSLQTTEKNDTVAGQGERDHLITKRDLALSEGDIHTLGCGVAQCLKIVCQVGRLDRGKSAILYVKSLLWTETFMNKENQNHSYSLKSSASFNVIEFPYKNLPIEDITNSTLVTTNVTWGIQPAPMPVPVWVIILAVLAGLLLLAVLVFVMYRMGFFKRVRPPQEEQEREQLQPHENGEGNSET
Chain of integrin αvβ6 (P18564 22-788): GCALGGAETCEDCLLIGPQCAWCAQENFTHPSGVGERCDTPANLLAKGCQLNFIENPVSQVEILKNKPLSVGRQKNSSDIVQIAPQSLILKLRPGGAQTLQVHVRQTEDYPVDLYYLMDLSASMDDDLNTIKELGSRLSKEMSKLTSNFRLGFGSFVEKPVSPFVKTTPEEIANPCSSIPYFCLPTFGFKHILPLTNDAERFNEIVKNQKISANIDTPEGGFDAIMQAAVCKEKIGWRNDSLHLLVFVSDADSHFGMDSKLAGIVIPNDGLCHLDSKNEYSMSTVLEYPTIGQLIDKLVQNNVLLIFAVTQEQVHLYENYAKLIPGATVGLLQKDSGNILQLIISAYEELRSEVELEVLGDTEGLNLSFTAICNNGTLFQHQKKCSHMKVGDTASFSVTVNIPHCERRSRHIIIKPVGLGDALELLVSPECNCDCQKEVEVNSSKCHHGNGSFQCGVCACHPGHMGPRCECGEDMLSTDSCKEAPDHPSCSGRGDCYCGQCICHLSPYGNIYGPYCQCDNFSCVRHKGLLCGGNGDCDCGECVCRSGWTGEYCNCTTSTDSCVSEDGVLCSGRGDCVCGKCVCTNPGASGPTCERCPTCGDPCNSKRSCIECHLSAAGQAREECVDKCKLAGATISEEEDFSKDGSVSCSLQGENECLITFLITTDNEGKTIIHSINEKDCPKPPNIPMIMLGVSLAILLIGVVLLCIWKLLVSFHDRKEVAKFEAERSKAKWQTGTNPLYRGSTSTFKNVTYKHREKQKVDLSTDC
Outline: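 Competitive ELISAs used biotinylated LAP as ligand for integrin αvβ6 and biotinylated vitronectin for αvβ3. IC50s came from a sigmoidal fit of binding over a peptide concentration range. The ratio is αvβ3 IC50 divided by αvβ6 IC50.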

[5] = Whole-body radioactivity / excretion during PET/CT study; design: species or system mice; conditions: female, athymic nude, mouse, in vivo, iv, 0.175 nmol per injection, total radioactivity
[6] = system: DX3puro (αvβ6 −) cells; assay: Cell binding and internalization, DX3puro cells; assay type: cell-based; conditions: 1 h, 3.75 × 10^6 cells/experiment, mean ± SD, n = 4
Outline: as §1

[7] = system: BxPC-3 tumor-bearing mice; assay: Biodistribution in BxPC-3 tumor-bearing mice; assay type: in vivo
Outline: (§2)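 Female athymic nude mice, inoculated subcutaneously with 5 × 10^6 BxPC-3 cells in RPMI/Matrigel (1/1 v/v), used at ~0.5 cm tumor diameter (approx. 3 weeks). Isoflurane-anesthetized mice received the tail-vein radiotracer in PBS at 2.2–3.3 MBq, with mass held at 0.175 nmol by adding nonmetallated compound. Tissues collected 1, 2 and 4 h p.i. (n = 4 per time point), rinsed, γ-counted, and expressed as decay-corrected %ID/g, mean ± SD.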

[8] = Biodistribution in BxPC-3 tumor-bearing mice; assay type: in vivo; conditions: female, athymic nude, mouse, iv, 0.175 nmol per injection, total radioactivity
Outline: as §2

CC(C)C[C@H](NC(=O)[C@H](CC(=O)O)NC(=O)CNC(=O)[C@H](CCCNC(=N)N)NC(=O)[C@H](CC(C)C)NC(=O)[C@H](CC(N)=O)NC(=O)[C@@H]1CCCN1C(=O)[C@@H](NC(=O)CNC(=O)[C@H](CC(N)=O)NC(=O)CNC(=O)CCOCCOCCOCCOCCOCCOCCOCCOCCOCCOCCOCCOCCOCCOCCOCCOCCOCCOCCOCCOCCOCCOCCOCCOCCOCCOCCOCCOCCNC(=O)CN1CCN(CC(=O)O)CCN(CC(=O)O)CC1)C(C)C)C(=O)N[C@@H](CCC(N)=O)C(=O)N[C@H](C(=O)N[C@@H](CC(C)C)C(=O)NCC(=O)N[C@@H](CCC(N)=O)C(=O)N[C@@H](CCCNC(=N)N)C(=O)N[C@H](C(=O)NCC(=O)N[C@@H](CCCNC(=N)N)C(=O)N[C@H](C(=O)NCCOCCOCCOCCOCCOCCOCCOCCOCCOCCOCCOCCOCCOCCOCCOCCOCCOCCOCCOCCOCCOCCOCCOCCOCCOCCOCCOCCOCCC(N)=O)[C@@H](C)O)C(C)C)C(C)C [[^18F]AlF NOTA-5G]
Ratio of cell binding DX3puroβ6 vs DX3puro ([1]; 1 h): 33/1
Ratio of internalization DX3puroβ6 vs DX3puro ([1]; 1 h at 37 °C): 96/1
Radioactivity internalized ([1]; DX3puroβ6, 1 h at 37 °C, abstract: of bound activity): ≥ 50%
Cell binding, % of total radioactivity bound ([1]; DX3puroβ6 αvβ6(+), 1 h, 3.75 × 10^6 cells/experiment, mean ± SD, n = 4): 66% and 66.2 ± 0.8%
Radioactivity internalized ([2]; BxPC-3, 1 h at 37 °C, abstract: of bound activity): ≥ 50%
Cell binding, % of total radioactivity bound ([2]; BxPC-3 αvβ6(+), 1 h, 3.75 × 10^6 cells/experiment, mean ± SD, n = 4): 29.1 ± 3.7%
logD [3]: -2.34 ± 0.08
IC50-ratio (αvβ3 vs αvβ6) [4]: > 7700/1
dose excreted at 4 h [5]: 80%
Cell binding, % of total radioactivity bound [6]: 2% and 2.0 ± 0.2%
Tumor/blood ratio ([7]; 2 h p.i.): greater than 15/1
Tumor/liver ratio ([7]; 2 h p.i.): greater than 15/1
Tumor/pancreas ratio ([7]; 2 h p.i.): greater than 15/1
Tumor/blood ratio ([7]; 4 h p.i.): 162/1
Tumor/liver ratio ([7]; 4 h p.i.): 24/1
Tumor/muscle ratio ([7]; 4 h p.i.): 6/1
Tumor/pancreas ratio ([7]; 4 h p.i.): 18/1
Radioactivity levels in tissues aside from kidneys and GI tract, including bone ([7]; all time points (1, 2, 4 h p.i.)): ≤ 1.6 % ID/g
tissue uptake at 1 h ([8]; BxPC-3 tumor): 2.3 ± 0.4 %ID/g
tissue uptake at 4 h ([8]; BxPC-3 tumor): 1.8 ± 0.6 %ID/g
tissue uptake at 1 h ([8]; blood): 0.16 ± 0.03 %ID/g
tissue uptake at 4 h ([8]; blood): 0.01 ± 0.01 %ID/g
excreta dose per gram or mL at 1 h ([8]; feces): 0.7 ± 0.1 %ID/g
excreta dose per gram or mL at 4 h ([8]; feces): 5 ± 2.1 %ID/g
tissue uptake at 1 h ([8]; kidneys): 18.6 ± 6.4 %ID/g
tissue uptake at 4 h ([8]; kidneys): 12.5 ± 1.8 %ID/g
